Source: article PMC3005096 (Steroids, 2010)
Like-named read-outs stand apart in the source and are kept apart here.

Experiments:
HaCaT keratinocytes = test: Proliferation of HaCaT keratinocytes; format: cell-based, human; conditions: for EC50: read-out: EC50, inhibition of proliferation
SKMEL-188 cells = test: [3H]-thymidine incorporation; format: cell-based, human; conditions: SKMEL-188, 72 h, [3H]-thymidine last 4 h
Method in brief: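 SKMEL-188 cells were grown in Ham's F-10 with 5% charcoal-treated FBS and synchronized at G0/G1 in serum-free medium. Compounds were added in fresh medium with 5% charcoal-treated FBS for 72 h. [3H]-thymidine (88.0 Ci/mmol) was present at 0.5 μCi/ml final for the last 4 h. Cells were precipitated with 10% TCA and counted by liquid scintillation. Mean ± SD, n=4; one-way ANOVA and t-test.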

melanoma SKMEL-188 = test: Colony forming assay; format: cell-based, human; conditions: SKMEL-188, 0.1, 10 and 1000 nM, 6-10 days
Method in brief: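 SKMEL-188 cells were plated at 500 cells/well in 12-well plates in F10 medium with charcoal-stripped FBS and antibiotic-antimycotic, at 37°C in 5% CO2. They were treated at 0.1, 10 and 1000 nM, with matched ethanol dilution as vehicle control, and grown 6–10 days. Colonies were stained with 0.1% […], then counted and sized from photographs. CFU = colonies/cells plated ×100. Mean ± SEM, n=3 or 4.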

VDR-EGFP fusion protein = biological target: T1, VDR-EGFP fusion protein (Homo sapiens, UniProt P11473); test: VDR translocation into the nucleus; format: cell-based; conditions: SKMEL-188 transduced with pLenti-CMV-VDR-EGFP, 10 nM, 90 min
T1 sequence (P11473 1-427): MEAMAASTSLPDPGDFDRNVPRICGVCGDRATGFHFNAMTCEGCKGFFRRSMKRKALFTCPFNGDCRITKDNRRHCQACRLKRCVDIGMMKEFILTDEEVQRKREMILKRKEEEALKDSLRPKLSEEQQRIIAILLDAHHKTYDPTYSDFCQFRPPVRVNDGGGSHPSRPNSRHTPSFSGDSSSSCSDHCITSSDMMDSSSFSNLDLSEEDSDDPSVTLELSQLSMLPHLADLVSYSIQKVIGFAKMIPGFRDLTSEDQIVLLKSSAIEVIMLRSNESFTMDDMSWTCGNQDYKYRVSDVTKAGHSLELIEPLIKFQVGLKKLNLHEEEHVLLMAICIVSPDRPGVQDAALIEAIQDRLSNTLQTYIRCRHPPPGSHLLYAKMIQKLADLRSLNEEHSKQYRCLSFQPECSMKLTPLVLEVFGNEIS
Method in brief: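 SKMEL-188 cells were stably transduced with a lentiviral CMV-driven VDR-EGFP fusion construct (10 MOI, 6 μg/ml polybrene). They were exposed to compound for 90 min, fixed in 4% paraformaldehyde, mounted and examined by fluorescence microscopy. In at least 10 fields, cells with fluorescent nuclei were counted and expressed as % of total cells. Student's t-test.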

[1] = tested on: AbC1 cell line derived from Bomirski hamster melanoma; test: [3H]-thymidine incorporation; format: cell-based

| Compound | EC50 (HaCaT keratinocytes) [nM] | inhibition of DNA synthesis (SKMEL-188 cells) | inhibition of colony formation (melanoma SKMEL-188) | translocation of VDR-GFP fusion protein into the nucleus (VDR-EGFP fusion protein) | effect on proliferation of HaCaT cells (HaCaT keratinocytes) | EC50 (HaCaT keratinocytes; Homo sapiens) [nM] | inhibition of DNA synthesis [1] |
| --- | --- | --- | --- | --- | --- | --- | --- |
| C=C1CC[C@H](O)C/C1=C/C=C1\CCC[C@]2(C)[C@@H](C(=O)CO)CC[C@@H]12 [21(OH)pD, (5Z,7E)-3β,21-Dihydroxy-9,10-secopregna-5,7,10(19)-trien-20-one] | 40 | inhibited DNA synthesis | best inhibition | efficient translocation |  |  |  |
| C[C@]12CC[C@H]3C(=CC=C4C[C@@H](O)CC[C@@]43C)[C@@H]1CC[C@@H]2C(=O)CO [21(OH)7DHP, 3β, 21-Dihydroxypregna-5,7-dien-20-one] |  | inhibited DNA synthesis |  | induced translocation | no effect | > 1000 |  |
| C[C@]12CC[C@@H]3C(=CC=C4C[C@@H](O)CC[C@]43C)[C@@H]1CC[C@@H]2C(=O)CO [21(OH)pL, 3β,21-Dihydroxy-9β,10α-pregna-5,7-dien-20-one] |  | highest inhibitory potency | less potent inhibitory effect | significantly lower | no effect | > 1000 | efficiently inhibited DNA synthesis |
| C=C1/C(=C\C=C2/CCC[C@]3(C)[C@@H]([C@H](C)CCCC(C)(C)O)CC[C@@H]23)C[C@@H](O)C[C@@H]1O [1,25(OH)2D3, reference compound] |  |  |  |  |  | 180 |  |
